The test system of series [1] is Mus musculus. Kind of series: Neurotoxicity in Albino mouse at 30 mg/kg, ip after 4 hrs by RotoRod test. The arrangement: dose 30 mg/kg, route intraperitoneal. To be noted: in vivo. In kind it is toxicity, organism-based. In short, it runs like this:
(§1)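 RotoRod neurotoxicity screen in mice dosed ip at 30, 100 and 300 mg/kg, in vehicle of 30% PEG 400 and 10% water (0.01 mL/g). Three animals per dose, tested 0.5 and 4 h after administration. Affected animals were scored per group.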
(In general: The rotarod test checks motor coordination on a turning rod.)

Series [2] relates to Mus musculus. Kind of series: Anticonvulsant activity in Albino mouse at 100 mg/kg, ip after 4 hrs by PTZ assay. The series is classed as functional, organism-based. The arrangement: dose 100 mg/kg. Summed up: (§2)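 Mice given compound ip at 30, 100 and 300 mg/kg in 30% polyethylene glycol 400 and 10% water, 0.01 mL/g body weight. Three animals per dose. Maximal electroshock (MES) or pentylenetetrazol (PTZ) seizure tests were run 0.5 and 4 h after dosing, and animals protected were counted.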

The test system of series [3] is Mus musculus. Briefly: Anticonvulsant activity in Albino mouse at 30 mg/kg, ip after 0.5 hrs by PTZ assay. In kind it is functional, organism-based. The arrangement: dose 30 mg/kg. In short, it runs like this:
as §2

Series [4] deals with Mus musculus. Kind of series: Anticonvulsant activity in Albino mouse at 300 mg/kg, ip after 4 hrs by PTZ assay. The arrangement: dose 300 mg/kg. In kind it is functional, organism-based. Summed up: as §2
The test system of series [5] is Mus musculus. Kind of series: Neurotoxicity in Albino mouse at 30 mg/kg, ip after 0.5 hrs by RotoRod test. In kind it is toxicity, organism-based. The arrangement: dose 30 mg/kg, route intraperitoneal. To be noted: in vivo. Summed up: as §1
Series [6] deals with Mus musculus. Kind of series: Anticonvulsant activity in Albino mouse at 100 mg/kg, ip after 0.5 hrs by PTZ assay. The series is classed as functional, organism-based. The arrangement: dose 100 mg/kg. In short, it runs like this:
as §2

Series [7] concerns Mus musculus. Kind of series: Anticonvulsant activity in Albino mouse at 300 mg/kg, ip after 0.5 hrs by PTZ assay. In kind it is functional, organism-based. The arrangement: dose 300 mg/kg. Summed up: as §2
Series [8] has as its system Mus musculus. Kind of series: Anticonvulsant activity in Albino mouse at 100 mg/kg, ip after 0.5 hrs by MES assay. The arrangement: dose 100 mg/kg. The series is classed as functional, organism-based. Summed up: as §2
Series [9] has as its system Mus musculus. Briefly: Anticonvulsant activity in Albino mouse at 300 mg/kg, ip after 4 hrs by MES assay. The series is classed as functional, organism-based. The arrangement: dose 300 mg/kg. In short, it runs like this:
as §2

In series [10] the test system is Mus musculus. Briefly: Neurotoxicity in Albino mouse at 300 mg/kg, ip after 0.5 hrs by RotoRod test. The series is classed as toxicity, organism-based. The arrangement: dose 300 mg/kg, route intraperitoneal. The note with it: in vivo. In short, it runs like this:
as §1

The subject of series [11] is Mus musculus. Briefly: Anticonvulsant activity in Albino mouse at 30 mg/kg, ip after 0.5 hrs by MES assay. In kind it is functional, organism-based. The arrangement: dose 30 mg/kg. In short, it runs like this:
as §2

Series [12] relates to Mus musculus. Briefly: Anticonvulsant activity in Albino mouse at 30 mg/kg, ip after 4 hrs by PTZ assay. In kind it is functional, organism-based. The arrangement: dose 30 mg/kg. In short, it runs like this:
as §2

Series [13] relates to Mus musculus. Kind of series: Neurotoxicity in Albino mouse at 100 mg/kg, ip after 4 hrs by RotoRod test. The arrangement: dose 100 mg/kg, route intraperitoneal. The note with it: in vivo. In kind it is toxicity, organism-based. In short, it runs like this:
as §1

Series [14] deals with Mus musculus. Briefly: Anticonvulsant activity in Albino mouse at 100 mg/kg, ip after 4 hrs by MES assay. The series is classed as functional, organism-based. The arrangement: dose 100 mg/kg. In short, it runs like this:
as §2

Series [15] has as its system Mus musculus. Kind of series: Neurotoxicity in Albino mouse at 300 mg/kg, ip after 4 hrs by RotoRod test. In kind it is toxicity, organism-based. The arrangement: dose 300 mg/kg, route intraperitoneal. To be noted: in vivo. Summed up: as §1
Series [16] has as its system Mus musculus. Kind of series: Neurotoxicity in Albino mouse at 100 mg/kg, ip after 0.5 hrs by RotoRod test. In kind it is toxicity, organism-based. To be noted: in vivo. The arrangement: dose 100 mg/kg, route intraperitoneal. Summed up: as §1
Series [17] deals with Mus musculus. Kind of series: Anticonvulsant activity in Albino mouse at 300 mg/kg, ip after 0.5 hrs by MES assay. The series is classed as functional, organism-based. The arrangement: dose 300 mg/kg. In short, it runs like this: as §2
For series [18], the system named is Mus musculus. Kind of series: Anticonvulsant activity in Albino mouse at 30 mg/kg, ip after 4 hrs by MES assay. The arrangement: dose 30 mg/kg. In kind it is functional, organism-based. In short, it runs like this: as §2

Structures are written as SMILES. Active and inactive are the calls of the source. The calls are words filed in the database; no cut-off is given here.

On to `CCCN(CCC)S(=O)(=O)N(CCC)CCC`, for which the Activity entry in [1], in series [5], in series [10], in series [13], in series [15] and in [16] was “Non-toxic” each time. In addition, the outcome in series [2], in series [3], in series [4], in [6], in series [7] and in series [8] was inactive. Also, the result in series [9], in series [11], in series [12], in series [14], in series [17] and in series [18] was inactive.

`CCCCN(CCCC)S(=O)(=O)NC(=O)OC(C)(C)C`: the Activity result in series [1], in series [5], in [10], in series [13], in series [15] and in series [16] was “Non-toxic” throughout. Moreover, the outcome in series [2], in [3], in series [4], in series [6], in series [7] and in series [11] was inactive. The result in [12] and in [14] was inactive.

In the case of `CCCN(CCC)S(=O)(=O)NC(=O)OC(C)(C)C`, the Activity result in series [1], in series [5], in series [10], in [13], in [15] and in series [16] was “Non-toxic” each time. Besides, the outcome in [2], in series [3], in series [4], in series [6], in series [7] and in [8] was inactive. Moreover, the result in series [9], in series [11], in series [12], in series [14] and in series [18] was inactive.

On to `O=S(=O)(N1CCOCC1)N1CCOCC1`, for which the Activity entry in series [1], in series [5], in [13] and in [16] was “Non-toxic” in each case. For the same compound, the result in series [2], in series [3], in series [6], in series [8], in [11] and in series [12] was inactive. The result in [14] and in series [18] was inactive.

As for `CCCCNS(N)(=O)=O`, the Activity entry is reported as “Non-toxic” in [1], “Non-toxic” in series [5], “Toxic” in [10] and “Non-toxic” in [13]. Further, the outcome in series [2], in series [3], in series [6], in series [8], in series [11] and in series [12] was inactive.

As for `CCCN(CCC)S(N)(=O)=O`, the Activity result in series [1], in series [5], in [13] and in series [16] was “Toxic” throughout. For the same compound, the outcome in series [3], in series [11], in [12] and in series [18] was inactive.

As for `CCCCN(CCCC)S(N)(=O)=O`, the Activity entry in series [1] was “Non-toxic”; in series [5] it was “Non-toxic”; in series [10], “Toxic”; in series [13], “Non-toxic”; in series [15], “Toxic”; in series [16], “Non-toxic”. The result in series [2], in [3], in series [11], in series [12], in series [14] and in [18] was inactive.

For the compound `CCCCN(CCCC)S(=O)(=O)N(CCCC)CCCC`, the Activity result in [1], in series [5], in series [10], in series [13], in series [15] and in series [16] was “Non-toxic” in each case. Moreover, the result in [2], in series [3], in [4], in series [6], in series [7] and in series [8] was inactive. The outcome in series [9], in series [11], in series [14], in [17] and in series [18] was inactive.

Consider `CCCNS(=O)(=O)NCCC`, for which the Activity entry in [1], in [5], in series [13], in series [15] and in [16] was “Non-toxic” each time. In addition, the outcome in [2], in series [3], in series [4], in series [8], in [9] and in [11] was inactive. Moreover, the result in [14] and in series [18] was inactive. Further, the result in series [7] and in series [17] was Active.

Consider `CCCCNS(=O)(=O)NC(=O)OC(C)(C)C`, for which the Activity entry in [1], in series [5], in [10], in series [13], in series [15] and in series [16] was “Non-toxic” in each case. In addition, the result in series [2], in series [3], in [4], in series [6], in series [7] and in [12] was inactive. Besides, in [18], the outcome was inactive. Also, the outcome in [8] and in series [17] was Active.
